Measured values taken from ChEMBL document CHEMBL1146134, “Synthesis and antifungal activity of 6-hydroxycinnolines” (2006).
≈ marks a conversion by molar mass, not a printed value.

How the values were obtained:
Assay type in all cases: functional
[1] = test system: Aspergillus niger; assay: Antifungal activity against Aspergillus niger KCTC 1231
Method in brief: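 MIC by twofold serial dilution in modified Sabouraud dextrose broth, with roughly 1 × 10⁵ cells/mL inoculum. Final test concentrations ranged 0.2 to 100. Plates held at 37 °C and read after 2 days. 5-Fluorocytosine served as reference agent.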

[2] = test system: Cryptococcus neoformans; assay: Antifungal activity against Cryptococcus neoformans KCCM 50564
Method in brief: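 Growth inhibition measured as MIC by twofold broth dilution in modified Sabouraud dextrose broth. Inoculum near 1 × 10⁵ cells/mL. Final agent concentrations spanned 0.2 to 100. 5-Fluorocytosine was run as standard.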

[3] = test system: Candida tropicalis; assay: Antifungal activity against Candida tropicalis KCCM 50662
Method in brief: (§1)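 Twofold broth dilution MIC in modified Sabouraud dextrose broth. Inoculum approximately 1 × 10⁵ cells/mL. Final agent concentrations ranged 0.2 to 100. Incubated at 37 °C and read after 1 day. MIC determined against 5-fluorocytosine as standard.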

[4] = test system: Candida albicans; assay: Antifungal activity against Candida albicans KCCM 50235; method in brief: as §1
[5] = test system: Pichia kudriavzevii; assay: Antifungal activity against Candida krusei KCCM 11655; method in brief: as §1

SMILES | MIC [1] [µg/mL] | MIC [2] [µg/mL] | MIC [3] [µg/mL] | MIC [4] [µg/mL] | MIC [5] [µg/mL]
COC(=O)C(C#N)C1=C(Sc2ccc(C)cc2)C(=O)C(C)=C(C)C1=O (stereo not given) | > 50 | 50 (≈ 141 µM) | > 50 | > 50 | 50 (≈ 141 µM)
COC(=O)c1c(N)nnc2c(C)c(C)c(O)c(Sc3cccc(C)c3)c12 | > 50 | 1.6 (≈ 4.33 µM) | > 50 | > 50 | > 50
COC(=O)C(C#N)C1=C(Sc2cccc(F)c2)C(=O)C(C)=C(C)C1=O (stereo not given) | 50 (≈ 139 µM) | 50 (≈ 139 µM) | 50 (≈ 139 µM) | 50 (≈ 139 µM) | 25 (≈ 69.6 µM)
COC(=O)C(C#N)C1=C(Sc2ccc(C)c(C)c2)C(=O)C(C)=C(C)C1=O (stereo not given) | 50 (≈ 135 µM) | > 50 | 50 (≈ 135 µM) | 50 (≈ 135 µM) | > 50
COC(=O)C(C#N)C1=C(Sc2ccccc2)C(=O)C(C)=C(C)C1=O (stereo not given) | 50 (≈ 146 µM) | 12.5 (≈ 36.6 µM) | 50 (≈ 146 µM) | 50 (≈ 146 µM) | 50 (≈ 146 µM)
COC(=O)C(C#N)C1=C(Sc2cccc(C)c2)C(=O)C(C)=C(C)C1=O (stereo not given) | > 50 | 50 (≈ 141 µM) | > 50 | > 50 | 1.6 (≈ 4.5 µM)
COC(=O)C(C#N)C1=C(Cl)C(=O)C(C)=C(C)C1=O (stereo not given) | 25 (≈ 93.4 µM) | 6.3 (≈ 23.5 µM) | 50 (≈ 187 µM) | 50 (≈ 187 µM) | 25 (≈ 93.4 µM)
Nc1nc(=O)[nH]cc1F [FLUCYTOSINE] | 12.5 (≈ 96.8 µM) | 12.5 (≈ 96.8 µM) | 12.5 (≈ 96.8 µM) | 6.3 (≈ 48.8 µM) | 6.3 (≈ 48.8 µM)

The remaining lines, values ahead:

MIC [1] [µg/mL] | MIC [2] [µg/mL] | MIC [3] [µg/mL] | MIC [4] [µg/mL] | MIC [5] [µg/mL] | SMILES
25 (≈ 67.7 µM) | 6.3 (≈ 17.1 µM) | 25 (≈ 67.7 µM) | > 50 | 3.2 (≈ 8.66 µM) | COC(=O)c1c(N)nnc2c(C)c(C)c(O)c(Sc3ccc(C)cc3)c12
12.5 (≈ 32.6 µM) | 1.6 (≈ 4.17 µM) | 25 (≈ 65.2 µM) | > 50 | 3.2 (≈ 8.34 µM) | COC(=O)c1c(N)nnc2c(C)c(C)c(O)c(Sc3ccc(C)c(C)c3)c12
6.3 (≈ 22.4 µM) | 25 (≈ 88.7 µM) | 50 (≈ 177 µM) | > 50 | 25 (≈ 88.7 µM) | COC(=O)c1c(N)nnc2c(C)c(C)c(O)c(Cl)c12
12.5 (≈ 35.2 µM) | 1.6 (≈ 4.5 µM) | 25 (≈ 70.3 µM) | > 50 | 6.3 (≈ 17.7 µM) | COC(=O)c1c(N)nnc2c(C)c(C)c(O)c(Sc3ccccc3)c12
1.6 (≈ 4.28 µM) | 6.3 (≈ 16.9 µM) | 50 (≈ 134 µM) | > 50 | 25 (≈ 67 µM) | COC(=O)c1c(N)nnc2c(C)c(C)c(O)c(Sc3cccc(F)c3)c12
